Screening data from PubChem.
A3A deaminase – inhibitors of human APOBEC3A DNA deaminase; P31941; recombinant A3A, FAM/TAMRA ssDNA deamination fluorescence; inhibition, % at 20 µM; actives 0.41% (n = 330,000);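 active means at least 40% inhibition at 20 µM here, with at most 30% in a related deaminase screen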;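 further: plate controls were A3A with DMSO for no effect and wells lacking A3A enzyme for full effect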
Tb MetRS inh – blocks T. brucei methionyl-tRNA synthetase activity. purified T. brucei MetRS, ATP depletion, Kinase-Glo luminescence. inhibition, % at 11.9 µM. actives 0.4% (n = 360,000). AID 624268;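 active means inhibition above a per-plate cutoff of the control wells' mean inhibition plus 3 SD, cut at about 5.5% in these data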;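 further: 0% = DMSO wells median and 100% = median of wells with control inhibitor compound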
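assay system = parasite MetRS enzyme | timing = 15 min preincubation, 2 h reaction, all 25 °C | evaluation = percent inhibition relative to median high and low control wells | medium = HEPES buffer containing pyrophosphatase, BSA, spermine, DTT | compound = single dose, 11.9 µM final nominal, 0.9% final DMSO | detection = Kinase-Glo luminescence, ATP depletion format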
PHOSPHO1 inh – inhibitors of human PHOSPHO1 phosphatase; Q8TCT1; recombinant PHOSPHO1, absorbance phosphatase assay; inhibition, % at 13.3 µM; actives 1.1% (n = 290,000); AID 1565; in the data active means inhibition above about 60%
p-CIP stab down – compounds decreasing mouse p/CIP protein stability; F442A p/CIP-EGFP cells, EGFP fluorescence, 16 h; decrease of EGFP signal, % at 10 µM; Q05BA5; AID 1984; actives 0.01% (n = 290,000);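 active means EGFP signal decrease of at least 30% at 10 µM or well 3 SD below plate mean, unless failing retest; inactive means the rest, including hits failing retest or dose response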
Target sequence (Q05BA5 1-1403): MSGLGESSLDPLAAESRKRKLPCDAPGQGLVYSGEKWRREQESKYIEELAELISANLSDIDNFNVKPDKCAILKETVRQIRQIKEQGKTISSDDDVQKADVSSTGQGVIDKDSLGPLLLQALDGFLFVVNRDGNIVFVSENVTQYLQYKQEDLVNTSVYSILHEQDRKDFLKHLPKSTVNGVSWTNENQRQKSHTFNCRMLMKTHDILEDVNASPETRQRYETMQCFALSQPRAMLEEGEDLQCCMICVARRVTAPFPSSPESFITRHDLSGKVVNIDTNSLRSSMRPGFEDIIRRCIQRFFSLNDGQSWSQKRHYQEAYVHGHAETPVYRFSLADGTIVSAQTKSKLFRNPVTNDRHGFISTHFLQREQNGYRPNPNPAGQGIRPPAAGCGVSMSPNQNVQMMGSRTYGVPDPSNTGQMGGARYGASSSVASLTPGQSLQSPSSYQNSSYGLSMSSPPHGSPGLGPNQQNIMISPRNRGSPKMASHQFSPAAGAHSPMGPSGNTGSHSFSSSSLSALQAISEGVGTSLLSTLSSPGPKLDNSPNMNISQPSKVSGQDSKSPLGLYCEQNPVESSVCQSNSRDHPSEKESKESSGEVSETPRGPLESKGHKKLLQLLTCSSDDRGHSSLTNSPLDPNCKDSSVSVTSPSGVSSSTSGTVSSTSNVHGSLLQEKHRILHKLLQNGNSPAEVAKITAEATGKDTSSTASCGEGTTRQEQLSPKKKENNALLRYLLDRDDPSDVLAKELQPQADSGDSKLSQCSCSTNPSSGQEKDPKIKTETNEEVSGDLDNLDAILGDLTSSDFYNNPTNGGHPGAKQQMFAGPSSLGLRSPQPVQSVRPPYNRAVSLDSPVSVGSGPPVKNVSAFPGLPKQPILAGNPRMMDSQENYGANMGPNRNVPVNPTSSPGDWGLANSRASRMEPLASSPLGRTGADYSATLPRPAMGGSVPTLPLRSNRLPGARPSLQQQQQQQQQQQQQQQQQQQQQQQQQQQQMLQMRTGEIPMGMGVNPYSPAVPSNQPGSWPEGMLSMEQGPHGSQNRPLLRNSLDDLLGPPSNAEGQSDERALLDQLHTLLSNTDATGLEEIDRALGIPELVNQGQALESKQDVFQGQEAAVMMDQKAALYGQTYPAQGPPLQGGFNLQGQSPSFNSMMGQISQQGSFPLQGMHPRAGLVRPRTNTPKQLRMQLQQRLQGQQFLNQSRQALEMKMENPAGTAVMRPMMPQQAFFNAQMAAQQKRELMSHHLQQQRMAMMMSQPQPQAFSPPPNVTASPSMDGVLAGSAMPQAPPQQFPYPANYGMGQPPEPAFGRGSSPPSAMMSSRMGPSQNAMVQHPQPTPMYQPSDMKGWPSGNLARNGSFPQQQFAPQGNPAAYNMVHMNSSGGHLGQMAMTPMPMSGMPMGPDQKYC
A3G deaminase – blocks human APOBEC3G single-stranded DNA deamination | Q9HC16 | recombinant A3G, ssDNA deamination FAM/TAMRA fluorescence | actives 0.28% (n = 330,000) | inhibition, % at 20 µM;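 active means inhibition of at least 40% at 20 µM, with no more than 30% in the related APOBEC3A deaminase screen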;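 further: plate controls were DMSO wells with A3G for no effect and wells lacking A3G enzyme for full effect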
* marks the source's active call; other numbers are inactive results; / = no result given. A selection: hits, their analogues and other compounds. The true share with any hit is near 1.8%.

SMILES	A3A deaminase	Tb MetRS inh	PHOSPHO1 inh	p-CIP stab down	A3G deaminase
Cc1cc(C(=O)NNC(=O)c2ccc(F)cc2)c(C)s1	4	-1	/	/	1
CC(C)Sc1nc(SCC(=O)O)c2c3c(sc2n1)COC(C)(C)C3	2	1	84*	2	-4
CCn1cc(Br)c(C(=O)N2CCN(c3ccccc3)CC2)n1	-2	0	-7	-3	0
CC(NC(=O)COC(=O)c1cc([N+](=O)[O-])ccc1N1CCOCC1)c1ccc(F)cc1 (stereo not given)	7	0	/	/	-5
CCOC(=O)c1ccc(NS(=O)(=O)c2c(C)nc3sccn3c2=O)cc1	-2	0	25	-15	-4
CCOc1ccc(C(=O)OCC(=O)N2CC(C)OC(C)C2)cc1OCC (stereo not given)	1	0	-13	12	-3
COc1ccccc1CNC(=O)c1ccc2c(=O)n3c(nc2c1)CCCCC3	-6	0	65*	0	-5
Cc1nnc(SCC(=O)c2c(N)n(C)c(=O)n(C)c2=O)[nH]c1=O	-4	-1	18	-14	-8
CCc1ccc2[nH]c(=O)c(C3C(C#N)=C(N)Oc4c3ccc3cccnc43)cc2c1 (stereo not given)	1	-1	89*	3	-5
CC(=O)Nc1ccc(C2=NNC(=Nc3ccc(S(=O)(=O)N4CCOCC4)cc3)SC2)cc1	0	0	65*	-16	-5
O=C(Nc1cccnc1)NC1CCCCC1	0	1	68*	5	-10
Oc1c(C(c2ccco2)N2CCN(C(c3ccccc3)c3ccccc3)CC2)sc2ncnn12 (stereo not given)	-4	0	88*	-4	-15
CCC(c1nnc(SCC(=O)NCCc2ccc(Cl)cc2Cl)o1)N(C)C (stereo not given)	-2	1	67*	-10	-5
Cc1ccc(NC(=O)C2(C)CCN2C(=O)Cc2cc(F)ccc2F)cc1 (stereo not given)	/	0	/	/	/
Cc1ccc(OCc2nnc(SCC(=O)c3ccccc3)n2Cc2ccco2)cc1	-2	-1	92*	-1	-4
CCOC(=O)c1c(-c2ccc(C)s2)csc1N	-6	-1	-92	-5	3
COc1ccc(-n2cc(-c3ccc(Cl)cc3)[nH]c2=S)cc1	-5	0	60*	-11	-5
CC1CCN(C(=O)Cn2c(=O)n(Cc3ccco3)c(=O)c3sccc32)CC1	-7	-1	12	-4	-11
O=C(CSC1=NCCS1)NC1CCCC1	-2	0	42	-8	-2
CC(C)CC(c1nnnn1C1CCCC1)N1CCC(C(N)=O)CC1 (stereo not given)	1	-1	32	16	13
COc1cc(C)c(Br)cc1S(=O)(=O)NCCN1CCOCC1	-1	0	39	-4	-1
COc1cccc(/C=N/n2c(C)nc3ccccc32)c1OC	-1	0	-3	0	-1
COc1ccccc1/C=C1\NC(=S)N(CC2CCCO2)C1=O (stereo not given)	-1	-1	97*	-18	-3
CN1CCC(N(C)C(=O)CCc2nc3ccccc3n2-c2ccccc2)CC1	3	0	8	4	-15
CCn1c(SCC(=O)c2ccc(O)c(O)c2)nnc1-c1ccc(C)cc1	2	0	81*	-3	-4
SMILES	A3A deaminase	Tb MetRS inh	PHOSPHO1 inh	p-CIP stab down	A3G deaminase
C=CCN1C(=O)c2ccccc2Sc2ccc(C(=O)NCC(OC)OC)cc21	-6	-1	42	5	-8
O=C(NC12CC3CC(CC(C3)C1)C2)N1CCC(n2nnc3ccccc32)CC1	4	-1	0	-5	0
CCc1nc2ccc(C(=O)NCCC(C)C)cn2c1N(C)Cc1ccc(OC)cc1	/	0	/	/	/
COc1cccc(CNC(=O)Cn2cccc2C(=O)c2ccccc2C)c1	-3	0	64*	4	-4
CC1=NN2C(=N)/C(=C\c3ccc(SCc4ccccc4)o3)C(=O)N=C2S1	3	0	94*	-8	-5
Cc1ccc(-c2cc(C(=O)N3CCN(c4ncccn4)CC3)c3ccccc3n2)cc1	12	0	69*	-11	-1
S=C(NCc1cccnc1)Nc1cccc(Cl)c1	-2	5	27	12	-2
Cc1cc(N)n2nc(C)c(-c3ccccc3)c2n1	/	-1	60*	-3	/
COc1ccc(Nc2cc(C(=O)NCCCN3CCN(C)CC3)c3ccccc3n2)c(OC)c1	0	-1	67*	-5	1
COc1ccc(S(=O)(=O)N2CCN=C2SCc2cccc(F)c2)cc1	2	0	61*	-16	0
CCNC(=S)NNC(=O)c1cc(-c2cccc(C)c2)nc2ccccc12	-11	-3	72*	2	-10
